# Publication PMC7947324 (Pharmacology Research & Perspectives, 2021)
# Entries after “also recorded” stand apart in the source; their conditions may differ.
# Experiments:
# INS‐1 (832/3) cells [1] = conditions: cited from earlier work
# INS‐1 (832/3) cells [2] = experiment: INS‐1; format: cell-based, rat; conditions: for effect of antagonist on the PGE2 dose–response (GSIS): 10 µM antagonist, PGE2 1 pM to 50 μM; for effect of antagonist on the sulprostone dose–response (GSIS): sulprostone 1 pM to 50 μM; for reduction of GSIS at high concentration compared with PGE2: 50–100 µM; for concentration from which the agonist reduces GSIS / effect of agonist on GSIS (dose–response): agonist alone; for effect of agonist on GSIS (dose–response): 1 pM to 50 or 100 μM, 16.7 mM glucose
# How it was run: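 INS‐1 (832/3) cells (passage 35 or below) plated and cultured 72 h before GSIS. Agonists tested from 1 pM to 10, 50 or 100 µM, with or without 20 µM EP3 antagonist or 10 µM other EP antagonists. Insulin measured by in‐house ELISA and expressed relative to 16.7 mM glucose. N = 3–5 independent experiments, mean ± SEM, two‐way ANOVA with Holm–Sidak.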
# mouse DP2 receptor [3] = experiment: Published agonism at mouse DP2 receptor; format: biochemical; conditions: from published pKi values of Table 3
# mouse DP2 receptor [4] = conditions: ref Table 3; cited from earlier work
# INS‐1 (832/3) cells [5] = experiment: Relative gene expression by qPCR in INS‐1; format: cell-based, rat; conditions: for Ptges expression vs. control: 2^ΔΔCt method, AA enrichment alone or 10 ng/ml IL‐1β
# INS‐1 (832/3) cells [6] = experiment: Total insulin content of INS‐1; format: cell-based, rat; conditions: 10 ng/ml, regardless of fatty acid treatment
# How it was run: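 Cells at 70% confluence were cultured 48 h in medium with 1% fatty acid‐free BSA, with or without 100 μM AA, then 24 h with vehicle or 10 ng/ml IL‐1β. Assay groups were 1.7 mM glucose, 16.7 mM glucose, 16.7 mM + 10 nM agonist, and 16.7 mM + 20 µM EP3 antagonist. Secreted insulin was given as percent of content; content and secretion by in‐house ELISA. N = 3–4, mean ± SEM, two‐way ANOVA with Holm–Sidak.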
# INS‐1 (832/3) cells [7] = experiment: PGE2 production; format: cell-based, rat; conditions: BSA or AA cultured cells, 10 ng/mL IL‐1β or vehicle
# INS‐1 (832/3) cells [8] = experiment: Membrane phospholipid AA and EPA composition of INS‐1; format: cell-based, rat; conditions: 100 μM AA‐enriched medium, 48 h
# rat EP1 receptor = conditions: cited from earlier work
# rat EP3 receptor = conditions: cited from earlier work
molecule,measurement,setting,value
CC/C=C\C[C@H](O)/C=C/[C@H]1[C@H](O)CC(=O)[C@@H]1C/C=C\CCCC(=O)O [PGE3],effect on INS‐1 cell GSIS,INS‐1 (832/3) cells [1],significantly reduce INS‐1 cell GSIS
SC51089,effect of antagonist on the PGE2 dose–response (GSIS),INS‐1 (832/3) cells [2],"neither of two EP1 antagonists, SC19220 or SC51089, affect the PGE2 dose–response"
same,effect of antagonist on the iloprost dose–response curve (GSIS),"INS‐1 (832/3) cells [2]; 10 μM antagonist, iloprost 1 pM to 100 μM",no effect
same,effect of antagonist on the sulprostone dose–response (GSIS),INS‐1 (832/3) cells [2]; 10 μM antagonist,"neither SC51089, AH2384B, SC19220, nor L161,982 affecting the sulprostone dose–response"
"COc1ccc(Br)cc1S(=O)(=O)NC(=O)/C=C/c1ccccc1Cc1ccc2ccccc2c1 [L798,106]","effect of antagonist on GSIS reduced by PGD2, PGF2α, cicaprost or U‐46619","INS‐1 (832/3) cells [2]; 20 μM L798,106",fully restores INS‐1 (832/3) GSIS
same,increase in GSIS vs. 16.7 mM glucose alone,"INS‐1 (832/3) cells [2]; 20 µM, AA enrichment and 10 ng/ml IL‐1β pretreatment",~ 30%
same,effect of antagonist alone on GSIS,"INS‐1 (832/3) cells [2]; 20 µM, no IL‐1β treatment, control and AA‐enriched cells",no potentiating effect; also recorded: unaffected
same,increase of the IC50 for PGE2 (reduction of GSIS) by antagonist,"INS‐1 (832/3) cells [2]; PGE2 1 pM to 10 μM with and without 20 μM L798,106",over 100 fold
CC(=O)NNC(=O)N1Cc2ccccc2Oc2ccc(Cl)cc21 [SC19220],effect of antagonist on the PGE2 dose–response (GSIS),INS‐1 (832/3) cells [2],"neither of two EP1 antagonists, SC19220 or SC51089, affect the PGE2 dose–response"
same,effect of antagonist on the sulprostone dose–response (GSIS),INS‐1 (832/3) cells [2]; 10 μM antagonist,"neither SC51089, AH2384B, SC19220, nor L161,982 affecting the sulprostone dose–response"
CCCCC[C@H](O)/C=C/[C@H]1C(=O)C[C@H](O)[C@@H]1C/C=C\CCCC(=O)O [PGD2],reduction of GSIS at high concentration compared with PGE2,INS‐1 (832/3) cells [2],nearly reaching the maximal potency of PGE2
same,concentration from which the agonist reduces GSIS,INS‐1 (832/3) cells [2],1 µM
"CCC#CC[C@H](C)[C@H](O)C#C[C@@H]1[C@H]2C/C(=C/COCC(=O)O)C[C@H]2C[C@H]1O [Cicaprost, cicaprost]",reduction of GSIS at high concentration compared with PGE2,INS‐1 (832/3) cells [2],nearly reaching the maximal potency of PGE2
same,concentration from which the agonist reduces GSIS,INS‐1 (832/3) cells [2],1 µM
"CS(=O)(=O)NC(=O)CCC/C=C\C[C@H]1C(=O)C[C@@H](O)[C@@H]1/C=C/[C@@H](O)COc1ccccc1 [Sulprostone, sulprostone]",effect of agonist on GSIS (dose–response),INS‐1 (832/3) cells [2],nearly identical results as with PGE2; also recorded: significantly reduce INS‐1 cell GSIS
"COc1ccc2c(c1)c(CC(=O)O)c(C)n2C(=O)c1ccc(Cl)cc1 [Indomethacin, indomethacin]",effect of agonist on GSIS (dose–response),INS‐1 (832/3) cells [2],no significant effect
same,effect of agonist on GSIS (dose–response),INS‐1 (832/3) cells [2]; listed as indomethacin,no effect on GSIS
PF‐04418948,effect of antagonist on the PGE2 dose–response (GSIS),INS‐1 (832/3) cells [2],no effect
CCCCC[C@H](O)/C=C/[C@H]1[C@H](O)CC(=O)[C@@H]1C/C=C\CCCC(=O)O [PGE2],potentiation of GSIS,"INS‐1 (832/3) cells [2]; 10 nM, AA‐enriched cells pretreated with IL‐1β",approximately twofold
same,effect on GSIS,"INS‐1 (832/3) cells [2]; 10 nM, IL‐1β‐treated control (BSA) cells",no further inhibitory effect
same,effect on GSIS,"INS‐1 (832/3) cells [2]; 10 nM, cells without IL‐1β, with or without AA enrichment",blunts INS‐1 (832/3) GSIS regardless of AA enrichment
same,effect of agonist on GSIS (dose–response),INS‐1 (832/3) cells [2],reduces INS‐1 (832/3) GSIS in a dose‐dependent manner; also recorded: significantly reduce INS‐1 cell GSIS
same,maximal reduction in GSIS,INS‐1 (832/3) cells [2]; maximal potency,~ 60%
same,reduced potency at DP2 as compared to EP3,mouse DP2 receptor [3],~ 3000 fold
same,agonist type at mouse DP2 receptor,mouse DP2 receptor [4],full agonist
CCCCC[C@H](O)/C=C/[C@@H]1[C@@H](C/C=C\CCCC(=O)O)[C@@H](O)C[C@H]1O [PGF2α],reduction of GSIS at high concentration compared with PGE2,INS‐1 (832/3) cells [2],nearly reaching the maximal potency of PGE2
same,concentration from which the agonist reduces GSIS,INS‐1 (832/3) cells [2],1 µM
"IL‐1β: Interleukin‐1β, cytokine used at 10 ng/ml to mimic the diabetic state and induce PGE2 production",Ptger1 expression,INS‐1 (832/3) cells [5]; 10 ng/ml IL‐1β,unaffected
same,Ptger3 expression upregulation,INS‐1 (832/3) cells [5]; 10 ng/ml IL‐1β,~ 6 fold
same,Ptger4 expression upregulation,INS‐1 (832/3) cells [5]; 10 ng/ml IL‐1β,~ 10 fold
same,Ptges2 expression induction,INS‐1 (832/3) cells [5]; 10 ng/ml IL‐1β,~ 2 fold
same,Ptges3 expression induction,INS‐1 (832/3) cells [5]; 10 ng/ml IL‐1β,~ 2.5 fold
same,Ptgs1 expression induction,INS‐1 (832/3) cells [5]; 10 ng/ml IL‐1β,2–4 fold
same,Ptgs2 expression induction,INS‐1 (832/3) cells [5]; 10 ng/ml IL‐1β,~ 10 fold
same,Ptges expression vs. control,INS‐1 (832/3) cells [5],~ 100 fold
same,reduction of insulin content,INS‐1 (832/3) cells [6],~50%
same,substrate‐dependent PGE2 production,INS‐1 (832/3) cells [7],only induced with IL‐1β treatment
CCCCC[C@H](O)/C=C/[C@H]1[C@H](O)CC(=O)[C@@H]1CCCCCCC(=O)O [PGE 1],effect on INS‐1 cell GSIS,INS‐1 (832/3) cells [1],significantly reduce INS‐1 cell GSIS
O=C(O)CC/C=C\CC[C@H]1[C@H](N2CCOCC2)C(=O)C[C@H]1OCc1ccc(-c2ccccc2)cc1 [AH2384B],effect of antagonist on the PGE2 dose–response (GSIS),INS‐1 (832/3) cells [2],excluded from mediating the effect of PGE2 on GSIS
same,effect of antagonist on the sulprostone dose–response (GSIS),INS‐1 (832/3) cells [2]; 10 μM antagonist,"neither SC51089, AH2384B, SC19220, nor L161,982 affecting the sulprostone dose–response"
"CCCCC/C=C\C/C=C\C/C=C\C/C=C\CCCC(=O)O [AA, arachidonic acid]",Ptges expression vs. control,INS‐1 (832/3) cells [5],~ 3.5 fold
same,AA abundance in membrane phospholipids vs controls,INS‐1 (832/3) cells [8],4 fold
same,AA:EPA ratio vs controls,INS‐1 (832/3) cells [8],25 fold
"CC#CCC(C)[C@H](O)/C=C/[C@@H]1[C@H]2C/C(=C/CCCC(=O)O)C[C@H]2C[C@H]1O (stereo partly drawn) [Iloprost, iloprost]",effect of agonist on GSIS (dose–response),INS‐1 (832/3) cells [2],dose‐dependently reduces GSIS; also recorded: significantly reduce INS‐1 cell GSIS
same,agonist type at rat EP1 receptor,rat EP1 receptor,only a partial agonist
same,agonist type at rat EP3 receptor,rat EP3 receptor,full agonist
"CCCCc1nn(-c2ccccc2C(F)(F)F)c(=O)n1Cc1ccc(-c2ccccc2S(=O)(=O)NC(=O)c2sccc2C)cc1 [L161,982]",effect of antagonist on the PGE2 dose–response (GSIS),INS‐1 (832/3) cells [2],excluded from mediating the effect of PGE2 on GSIS
same,effect of antagonist on the sulprostone dose–response (GSIS),INS‐1 (832/3) cells [2]; 10 μM antagonist,"neither SC51089, AH2384B, SC19220, nor L161,982 affecting the sulprostone dose–response"
